From ChEMBL document CHEMBL1938316, “Synthesis and anti-HCV activity evaluation of anilinoquinoline derivatives” (Bioorg Med Chem Lett, 2012) come the findings set out here.

The source made the active and inactive calls. No cut-off for these calls is given here.

Assay [1] has as its system Hepatitis C virus. Kind of assay: Antiviral activity against HCV infected in human Ava5 cells assessed as reduction in HCV RNA level after 3 days by qRT-PCR analysis. The assay is classed as functional, organism-based, Hepacivirus hominis. As to conditions: for EC50: Ava5, 72 h. In outline:
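Ava5 cells (Huh7 harbouring HCV subgenomic replicon) exposed to compounds at 0.5–150 µM for 3 days. Total cellular RNA quantified by RT-qPCR with HCV-specific primers, normalised to GAPDH mRNA. EC50 is the concentration lowering HCV RNA by 50% versus 0.1% DMSO mock, from non-linear regression. Means of triplicate experiments.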
A general note: Real-time PCR tracks product formation cycle by cycle.

The nature of assay [2]: Selectivity index, ratio of CC50 for human Ava5 cells to IC50 for HCV replication. The assay is classed as functional. In outline:
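CC50 from MTS viability in Ava5 cells, run in parallel with replicon treatment (0.5–150 µM, 3 days, versus 0.1% DMSO mock). EC50 is 50% reduction in HCV RNA by RT-qPCR. Index calculated as CC50/EC50.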

Assay [3] concerns Hepatitis C virus. Briefly: Antiviral activity against HCV infected in human Ava5 cells assessed as inhibition of NS5B protein expression after 4 days by Western blot analysis. The assay is classed as functional, organism-based. As to conditions: Hepacivirus hominis. In a few lines:
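Ava5 cells (Huh7 carrying HCV subgenomic replicon) incubated 4 days with compound at 2.5–15 µM; 0.1% DMSO as mock. Cell lysates analysed by western blot with anti-NS5B antibody, GAPDH as loading control.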

A further assay has as its system Huh-7. Briefly: Inhibition of HCV NS3/4A protease expressed in human Huh7 cells coexpressing EGFP at 15 uM after 3 days by secretory alkaline phosphatase reporter gene assay. As to conditions: Hepacivirus hominis. It is filed as cell-based. In outline: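 Huh-7 cells transfected 6 h with 0.5 µg pEG(Δ4AB)SEAP-NS3/4A reporter plasmid, then treated with compound at 5, 10, 12.5 and 15 µM. Controls: 10 nM BILN 2061 (positive) and 0.1% DMSO (mock). SEAP activity in culture medium read after 3 days, expressed as % reduction versus mock. Triplicates, mean ± SD.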

The test system of assay [4] is Hepatitis C virus. Briefly: Antiviral activity against HCV infected in human Ava5 cells assessed as reduction in HCV RNA level at 15 uM after 3 days by qRT-PCR analysis relative to control. It is filed as functional, Hepacivirus hominis. Also on record: scale not given: the % may be the effect or the level left. In outline:
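HCV replicon Ava5 cells treated 3 days at 2.5–15 µM. HCV RNA measured by RT-qPCR, normalised to GAPDH mRNA, relative to 0.1% DMSO mock. Triplicate experiments, mean ± SD.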

The test system of assay [5] is Internal ribosome entry site (IRES). Briefly: Inhibition of HCV IRES-mediated translation by secretory alkaline phosphatase reporter gene assay. As to conditions: Hepacivirus hominis. The assay is classed as nucleic-acid assay.
The next assay relates to Hepacivirus hominis. Briefly: Inhibition of HCV NS5B polymerase activity by luciferase reporter gene assay.

`CCOC(=O)c1ccc(Nc2ccc3ccccc3n2)cc1`: the EC50 (commonly the midpoint of the concentration-response curve) with Hepatitis C virus [1] was determined as 50 µM. For the same molecule, the “Ratio CC50/EC50” value in assay [2] turned out to be 2.9.
For `N#Cc1ccc(Nc2ccc3ccccc3n2)cc1` the same measures were 14.3 µM and 3.5.
As to `Clc1cc(Br)ccc1Nc1ccc2ccccc2n1`, in the assay on Hepatitis C virus [1], the EC50 came to 45 µM. Further, in assay [2], the “Ratio CC50/EC50” value is 1.
For the molecule `Cc1cc(C)cc(Nc2ccc3ccccc3n2)c1`, the EC50 with Hepatitis C virus [1] is 31 µM. Further, the “Ratio CC50/EC50” value in assay [2] is 1.
For `COc1cc(Nc2ccc3ccccc3n2)cc(OC)c1OC` the same measures were 25 µM and 3.
For `O=[N+]([O-])c1ccc(Nc2ccc3ccccc3n2)cc1` the same measures were 20 µM and 2.4.
For `O=[N+]([O-])c1cc(Nc2ccc3ccccc3n2)ccc1O` the same measures were 21.7 µM and 3.8.
In the case of `c1ccc(Nc2ccc3ccccc3n2)cc1`, in the assay on Hepatitis C virus [1], the 50% effective concentration (EC50) amounted to 23 µM. Also, the “Ratio CC50/EC50” value in assay [2] was found to be 1.96.
For `COc1ccc(Nc2ccc3ccccc3n2)cc1` the same measures were 43 µM and 1.
In the case of `COc1cc(Nc2ccc3ccccc3n2)cc(OC)c1`, the EC50 in the assay with Hepatitis C virus [1] was found to be 33 µM. For the same molecule, the “Ratio CC50/EC50” value in assay [2] is reported as 1.
As to `O=[N+]([O-])c1cccc(Nc2ccc3ccccc3n2)c1`, the 50% effective concentration (EC50) in the assay on Hepatitis C virus [1] was 7 µM. Further, the Activity entry in the assay with Hepatitis C virus [1] (Hepacivirus hominis) is “Dose-dependent effect”; in the assay with Hepatitis C virus [4], 80%. For the same molecule, the “Ratio CC50/EC50” value in assay [2] is listed as 10. In addition, the figures for the inhibition entry with Hepatitis C virus [3] and in the assay with Huh-7 were “Dose-dependent effect” and 40%, respectively. Further, the inhibition entry (in assay [5]; in the assay on Hepacivirus hominis) was “inactive” in each case.
For `Clc1ccc(Nc2ccc3ccccc3n2)cc1`, in the assay with Hepatitis C virus [1], the concentration for a half-maximal effect (EC50) amounted to 53 µM. Besides, the “Ratio CC50/EC50” value in assay [2] worked out at 1.1.
For `Cc1ccc(Nc2ccc3ccccc3n2)cc1` the same measures were 43 µM and 1.
For `Cc1cc(Cl)ccc1Nc1ccc2ccccc2n1` the same measures were 12.5 µM and 3.4.
For `Cc1ccc(Nc2ccc3ccccc3n2)c(C)c1` the same measures were 35 µM and 1.
`c1ccc(COc2cccc(Nc3ccc4ccccc4n3)c2)cc1`: in the assay on Hepatitis C virus [1], the 50% effective concentration (EC50) amounted to 15.1 µM. The “Ratio CC50/EC50” value in assay [2] is on record as 3.1.
For `Brc1ccccc1Nc1ccc2ccccc2n1` the same measures were 60 µM and 1.
Consider `Cc1cccc(C)c1Nc1ccc2ccccc2n1`, for which the EC50 in the assay on Hepatitis C virus [1] was determined as 40 µM. In addition, the “Ratio CC50/EC50” value in assay [2] was 1.
